Results collected from several papers.
Compare with care: the assays were run in different laboratories.
Target: Casein kinase I isoform delta (CSNK1D, Homo sapiens, UniProt P48730)

SMILES | effect on | mode | method | concentration | measurement | result
COc1cc(Cl)c(C(=O)N[C@@H](CN[C@H]2CC[C@@H](N)CC2)Cc2ccc(C#N)cc2)cc1-c1ccc(CN[C@H](C)c2ccc(C)cc2)o1 | enzyme activity | inhibitor | – | 1 µM | remaining activity | 89%
Cc1nc(N2CC[C@@H](O)C2)ncc1-c1cc(C(F)(F)F)cc2[nH]ncc12 | cell-free assay | – | competition with immobilised ligand | 1 µM | remaining binding | 95%
CS(=O)(=O)CCNCc1ccc(-c2ccc3ncnc(Nc4ccc(OCc5cccc(F)c5)c(Cl)c4)c3c2)o1 | cell-free assay | – | – | 0.5 µM | remaining signal | 91.2%
CC(=O)N1CCC(c2ccc(C(=O)NC3=NCCN3)cc2C(F)(F)F)CC1 | cell-free assay | – | competition with immobilised ligand | 1 µM | remaining binding | 100%
O=C(Nc1cnn(-c2csc(C(=O)NC3COC3)c2)c1)Nc1ccccc1Cl | enzyme activity | inhibitor | – | 5 µM | remaining activity | 101%
Nc1ncnc2occ(-c3ccc(NC(=O)Nc4cc(C(F)(F)F)ccc4F)cc3)c12 | cell-free assay | inhibitor | – | 20 µM | remaining signal | 3.9%
CN([C@@H]1CCc2c(CC(=O)O)c3cc(S(C)(=O)=O)ccc3n2C1)S(=O)(=O)c1ccc(F)cc1 | cell-free assay | – | competition with immobilised ligand | 1 µM | remaining binding | 100%
CC/C(=N\NC(=O)NCc1cccc(O)c1)c1ccc(O)c(C)c1O | enzyme activity | inhibitor | – | 0.1 µM | inhibition | 3.7%
O=C1Nc2ccc(Cl)cc2C1=Cc1cc(Cl)c(O)c(Cl)c1 | cell-free assay | – | – | 0.5 µM | remaining signal | 89.6%
CN1CC(Oc2cnc(C#N)cc2-c2ccn3nc(NC(=O)C4CC4)cc3c2)C1 | enzyme activity | inhibitor | – | 1 µM | inhibition | -20%
CC(C)(O)[C@H]1CC[C@H](Nc2ccc3ncc(-c4cccc(C(F)(F)F)c4)n3n2)CC1 | enzyme activity | inhibitor | – | 1 µM | remaining activity | 84.2%
CC(C)(C)c1nc2c(s1)c1nc(N)ncc1c1ccc(NS(=O)(=O)c3c(F)cccc3F)c(F)c12 | enzyme activity | inhibitor | radiometric | 1 µM | remaining activity | 79%
COc1cc(Nc2cnc(C#N)c(O[C@H](C)CN(C)C)n2)ncc1-c1cnn(C)c1 | enzyme activity | inhibitor | radiometric | 1 µM | remaining activity | 76%
CNc1cccc2cc(C(=O)Nc3ccc(C(=O)O)cc3)c(=O)[nH]c12 | enzyme activity | inhibitor | – | 10 µM | inhibition | 25%
FC(F)(F)Oc1cccc(-c2cnc3ccc(-c4ccncc4)nn23)c1 | enzyme activity | inhibitor | radiometric | 5 µM | activity vs control | 97%
CO[C@@H](C)c1c(Nc2ccc([C@H](N(C)C(=O)C3CCS(=O)(=O)CC3)C(F)(F)F)cc2)cnc2cc(Cl)nn12 | cell-free assay | – | competition with immobilised ligand | 1 µM | remaining binding | 88%
Cc1ccc(C(=O)Nc2ccc(CN3CCN(C)CC3)c(C(F)(F)F)c2)cc1C#Cc1cnc2cccnn12 | enzyme activity | – | – | 23.5 nM | remaining activity | 100%
O=C1CCc2cc(Nc3cc(OC4CCOCC4)c([N+](=O)[O-])cc3Cl)ccc2N1 | cell-free assay | – | competition with immobilised ligand | 1 µM | remaining binding | 90%
O=C(CSc1nc2nccnc2c(=O)n1CCc1ccccc1)Nc1nccs1 | enzyme activity | inhibitor | – | 10 µM | inhibition | 7%
Cc1cc(-n2nc(Cc3cc(F)cc(C(F)(F)F)c3)nc2C)ccc1C(N)=O | cell-free assay | – | competition with immobilised ligand | 1 µM | remaining binding | 100%
COc1cc2ncnc(Nc3ccc(Oc4ccccc4)c(C)c3C)c2cc1OC | enzyme activity | inhibitor | – | 1 µM | inhibition | 1%
COc1cc2c(Nc3ccc(Br)cc3F)ncnc2cc1OCC1CCN(C)CC1 | cell-free assay | – | – | 0.5 µM | remaining signal | 94.4%
CCN(CC)c1ccc(C2=NNC(=O)CC2C)cc1[N+](=O)[O-] (stereo not shown) | enzyme activity | inhibitor | – | 10 µM | remaining activity | 109%
Nc1c(C(=O)NCc2ccc(C(=O)NCCCC3CCCCC3)cc2)cnn1-c1ccccc1 | cell-free assay | – | competition with immobilised ligand | 0.1 µM | remaining binding | 100%
COc1cc2ncnc(Nc3ccc(F)c(Cl)c3)c2cc1OCCCN1CCOCC1 | cell-free assay | – | – | 0.5 µM | remaining signal | 90.4%
